Test results published in ChEMBL document CHEMBL4002595, “Metadynamics for Perspective Drug Design: Computationally Driven Synthesis of New Protein-Protein Interaction Inhibitors Targeting the EphA2 Receptor” (J Med Chem, 2017).
Converted amounts (≈) assume the structure as drawn. Blank lines part the entries; values can stand above or below the molecule they belong to. The source made the active and inactive calls. The rule behind the calls is not given here.

How the values were obtained:
Liver [1] = experiment: Drug level in mouse liver microsomes treated with (S)-3-((S)-4-((5R,8R,9S,10S,13R,14S,17R)-3-hydroxy-10,13-dimethylhexadecahydro-1H-cyclopenta[a]phenanthren-17-yl)pentanamido)-4-(1H-indol-3-yl)butanoic acid by HPLC-ESI-MS/MS analysis
[2] = target: Ephrin type-A receptor 2 (Mus musculus) (UniProt Q03145); experiment: Displacement of biotinylated ephrin-A1-Fc from recombinant mouse EphA2 receptor up to 100 uM preincubated for 1 hr followed by biotinylated ephrin-A1-Fc addition measured after 4 hrs by ELISA method
In short: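 EphA2-Fc (1 µg mL⁻¹ in PBS pH 7.4) was coated overnight at 4 °C, then blocked with PBS + 0.5% BSA for 1 h at 37 °C. Compounds in 1% DMSO were added for 1 h at 37 °C. Biotinylated ephrin-A1-Fc was then added at its K_D for 4 h at 37 °C. Detection used streptavidin-HRP (20 min, RT), TMB/H₂O₂, HCl stop and A450. IC₅₀ came from one-site competition nonlinear regression; mean of ≥3 independent experiments.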

Ephrin type-A receptor 2 = Ephrin type-A receptor 2 (Mus musculus, UniProt Q03145); experiment: Displacement of biotinylated ephrin-A1-Fc from recombinant mouse EphA2 receptor preincubated for 1 hr followed by biotinylated ephrin-A1-Fc addition measured after 4 hrs by ELISA method
[3] = Cmax in mouse at 30 mg/kg, administered as single dose via oral gavage by HPLC-ESI-MS/MS analysis; type: ADME, organism-based; parameters: dose 30 mg/kg, route oral; details: in vivo
In short: (§1)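 Male mice, fasted, groups of four; single oral gavage at 30 mg/kg in 0.5% methylcellulose (10/90 v/v). Tail-puncture blood at 5-7 time points between 15 and 1440 min, centrifuged 5000 rpm 10 min, plasma stored at -20 °C, quantified by HPLC-ESI-MS/MS. Reported as means ± SEM.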

[4] = Stability in mouse plasma assessed as compound remaining at 1 uM after 24 hrs by HPLC-ESI-MS/MS analysis; type: ADME, cell-free; details: read-out: Stability
In short: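 Mouse plasma diluted to 80% (v/v) with 100 mM PBS pH 7.4. Compound added at 1 μM final with 1% v/v DMSO, held at 37 °C. Aliquots taken at intervals, quenched with two volumes MeCN, centrifuged 9,000 g 10 min at 4 °C. Percent remaining measured by HPLC-ESI-MS/MS.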

[5] = Kinetic solubility in MOPS buffer at pH 7.4 measured after 4 hrs by HPLC-ESI-MS/MS analysis; type: physicochemical; details: read-out: Kinetic_solubility
In short: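 DMSO stock (10 mM) diluted into 50 mM MOPS pH 7.4, ionic strength 0.15 M with KCl, final 1% DMSO. Agitated 4 h at 25 ± 3 °C, centrifuged 1,000 g 10 min. Supernatant diluted 1:1 with MeOH containing internal standard, quantified by HPLC-ESI-MS/MS against per-compound MeOH calibration curves.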

[6] = Tmax in mouse at 30 mg/kg, administered as single dose via oral gavage by HPLC-ESI-MS/MS analysis; type: ADME, organism-based; details: in vivo
In short: as §1

[7] = n-Octanol-buffer partition co-efficient, log D of the compound at pH 7.4 incubated overnight by shake-flask method; type: physicochemical
In short: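 Shake-flask n-octanol/buffer partition at 25 ± 3 °C against 50 mM MOPS pH 7.4, ionic strength 0.15 M with KCl. Pre-saturated phases equilibrated overnight. Each phase diluted in MeOH with internal standard and analysed by HPLC-ESI-MS/MS. Mean of three independent partitions using different octanol/buffer volume ratios.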

[8] = Half-life in mouse liver microsomes at 1 uM in presence of NADPH by HPLC-ESI-MS/MS analysis; type: ADME, microsome
Plasma [9] = experiment: Drug uptake in mouse plasma at 30 mg/kg, administered as single dose via oral gavage after 24 hrs by HPLC-ESI-MS/MS analysis; type: ADME, organism-based; details: in vivo
In short: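 Male mice (fasted, four per group) received a single esophageal gavage of 30 mg/kg in 0.5% methylcellulose. Tail-puncture blood was taken at 5–7 time points between 15 and 1440 min. Plasma was separated by centrifugation (5000 rpm, 10 min), stored at –20 °C and quantified by HPLC-ESI-MS/MS. Data are means ± SEM.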

Liver [10] = experiment: Drug metabolism in mouse liver microsomes assessed as (S)-3-((S)-4-((5R,8R,9S,10S,13R,14S,17R)-10,13-dimethyl-3-oxohexadecahydro-1H-cyclopenta[a]phenanthren-17-yl)pentanamido)-4-(1H-indol-3-yl)butanoic acid formation by HPLC-ESI-MS/MS analysis; type: ADME, microsome
Plasma [11] = experiment: Drug uptake in mouse plasma at 30 mg/kg, administered as single dose via oral gavage after 120 min by HPLC-ESI-MS/MS analysis; details: in vivo

Sequence of Ephrin type-A receptor 2 (Mus musculus) (Q03145 whole entry): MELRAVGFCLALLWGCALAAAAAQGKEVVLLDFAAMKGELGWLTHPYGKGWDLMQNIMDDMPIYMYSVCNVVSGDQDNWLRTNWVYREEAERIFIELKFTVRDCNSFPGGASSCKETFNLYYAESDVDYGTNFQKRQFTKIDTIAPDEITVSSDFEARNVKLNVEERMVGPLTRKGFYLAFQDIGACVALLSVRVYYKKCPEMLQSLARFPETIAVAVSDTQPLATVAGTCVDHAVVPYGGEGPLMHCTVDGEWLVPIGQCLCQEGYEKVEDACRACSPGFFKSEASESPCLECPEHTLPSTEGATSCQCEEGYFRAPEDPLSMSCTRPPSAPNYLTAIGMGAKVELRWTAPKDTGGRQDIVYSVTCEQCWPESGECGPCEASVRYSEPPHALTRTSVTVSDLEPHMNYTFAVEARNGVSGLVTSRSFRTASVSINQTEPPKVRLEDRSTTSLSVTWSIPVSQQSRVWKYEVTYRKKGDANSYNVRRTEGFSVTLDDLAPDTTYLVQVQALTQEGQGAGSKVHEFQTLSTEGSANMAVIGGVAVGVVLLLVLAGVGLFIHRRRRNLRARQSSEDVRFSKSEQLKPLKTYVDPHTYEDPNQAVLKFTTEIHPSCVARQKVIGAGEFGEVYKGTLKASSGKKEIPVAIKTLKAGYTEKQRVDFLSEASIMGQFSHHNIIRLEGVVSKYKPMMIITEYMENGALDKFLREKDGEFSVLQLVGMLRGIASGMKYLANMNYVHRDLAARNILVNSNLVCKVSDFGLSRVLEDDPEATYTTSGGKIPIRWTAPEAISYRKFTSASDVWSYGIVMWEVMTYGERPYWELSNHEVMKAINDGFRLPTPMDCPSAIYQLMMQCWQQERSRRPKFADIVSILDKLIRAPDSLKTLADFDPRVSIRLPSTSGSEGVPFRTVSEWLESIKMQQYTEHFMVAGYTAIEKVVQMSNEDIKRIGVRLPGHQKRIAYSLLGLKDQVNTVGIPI
Sequence of Ephrin type-A receptor 2 (Q03145 whole entry): as above

Drug metabolism (Liver [1]): Metabolite_Detected
Structure (SMILES): C[C@H](CCC(=O)N[C@H](CC(=O)O)Cc1c[nH]c2ccccc12)[C@H]1CC[C@H]2[C@@H]3CC[C@@H]4CC(=O)CC[C@]4(C)[C@H]3CC[C@]12C

inhibition [2]: inactive
Structure (SMILES): C[C@H](CCC(=O)NCCCC(=O)O)[C@H]1CC[C@H]2[C@@H]3CC[C@@H]4C[C@H](O)CC[C@]4(C)[C@H]3CC[C@]12C

IC50 (Ephrin type-A receptor 2): 14 µM
Structure (SMILES): C[C@H](CCC(=O)N[C@H](CC(=O)O)c1ccccc1)[C@H]1CC[C@H]2[C@@H]3CC[C@@H]4C[C@H](O)CC[C@]4(C)[C@H]3CC[C@]12C

IC50 (Ephrin type-A receptor 2): 1.8 µM
Structure (SMILES): C[C@H](CCC(=O)N[C@H](CC(=O)O)Cc1csc2ccccc12)[C@H]1CC[C@H]2[C@@H]3CC[C@@H]4C[C@H](O)CC[C@]4(C)[C@H]3CC[C@]12C

IC50 (Ephrin type-A receptor 2): 10 µM
Structure (SMILES): CC(C)[C@@H](CC(=O)O)NC(=O)CC[C@@H](C)[C@H]1CC[C@H]2[C@@H]3CC[C@@H]4C[C@H](O)CC[C@]4(C)[C@H]3CC[C@]12C

Structure (SMILES): C[C@H](CCC(=O)NCCC(=O)O)[C@H]1CC[C@H]2[C@@H]3CC[C@@H]4C[C@H](O)CC[C@]4(C)[C@H]3CC[C@]12C
IC50 (Ephrin type-A receptor 2): 29 µM

IC50 (Ephrin type-A receptor 2): 83 µM
Structure (SMILES): CSCC[C@@H](CC(=O)O)NC(=O)CC[C@@H](C)[C@H]1CC[C@H]2[C@@H]3CC[C@@H]4C[C@H](O)CC[C@]4(C)[C@H]3CC[C@]12C

inhibition [2]: inactive
Structure (SMILES): C[C@H](CCC(=O)NCCCCC(=O)O)[C@H]1CC[C@H]2[C@@H]3CC[C@@H]4C[C@H](O)CC[C@]4(C)[C@H]3CC[C@]12C

IC50 (Ephrin type-A receptor 2): 3.9 µM
Structure (SMILES): C[C@H](CCC(=O)N[C@H](CC(=O)O)Cc1cccc2ccccc12)[C@H]1CC[C@H]2[C@@H]3CC[C@@H]4C[C@H](O)CC[C@]4(C)[C@H]3CC[C@]12C

Cmax [3]: 870 nM
remaining at 24 h, 1 µM [4]: 98.2%
solubility kinetic at 4 h [5]: 18.7 µM (≈ 11.6 µg/mL)
Tmax [6]: 1 h
IC50 (Ephrin type-A receptor 2): 0.8 µM
logD [7]: 5.01
half-life at 1 µM [8]: 2.6 h
Drug uptake (Plasma [9]): Active
Structure (SMILES): C[C@H](CCC(=O)N[C@H](CC(=O)O)Cc1c[nH]c2ccccc12)[C@H]1CC[C@H]2[C@@H]3CC[C@@H]4C[C@H](OC(N)=O)CC[C@]4(C)[C@H]3CC[C@]12C

Structure (SMILES): C[C@H](CCC(=O)N[C@H](CC(=O)O)Cc1c[nH]c2ccccc12)[C@H]1CC[C@H]2[C@@H]3CC[C@@H]4C/C(=N/O)CC[C@]4(C)[C@H]3CC[C@]12C
Cmax [3]: 400 nM
remaining at 24 h, 1 µM [4]: 93.7%
solubility kinetic at 4 h [5]: 51.9 µM (≈ 30.6 µg/mL)
Tmax [6]: 1 h
IC50 (Ephrin type-A receptor 2): 3.1 µM
logD [7]: 4.23
half-life at 1 µM [8]: 1.01 h

inhibition [2]: inactive
Structure (SMILES): CC(C)C[C@@H](CC(=O)O)NC(=O)CC[C@@H](C)[C@H]1CC[C@H]2[C@@H]3CC[C@@H]4C[C@H](O)CC[C@]4(C)[C@H]3CC[C@]12C

Structure (SMILES): C[C@H](CCC(=O)O)[C@H]1CC[C@H]2[C@@H]3CC[C@@H]4C[C@H](O)CC[C@]4(C)[C@H]3CC[C@]12C [LITHOCHOLIC ACID]
IC50 (Ephrin type-A receptor 2): 79 µM

inhibition [2]: inactive
Structure (SMILES): C[C@H](CCC(=O)N[C@@H](CCc1ccccc1)CC(=O)O)[C@H]1CC[C@H]2[C@@H]3CC[C@@H]4C[C@H](O)CC[C@]4(C)[C@H]3CC[C@]12C

Structure (SMILES): C[C@H](CCC(=O)N[C@H](CC(=O)O)Cc1c[nH]c2ccccc12)[C@H]1CC[C@H]2[C@@H]3CC[C@@H]4C[C@H](O)CC[C@]4(C)[C@H]3CC[C@]12C
Cmax [3]: 10 nM
solubility kinetic at 4 h [5]: 31.8 µM (≈ 18.3 µg/mL)
Drug metabolism (Liver [10]): Metabolite_Detected
half-life at 1 µM [8]: 0.28 h
Drug uptake (Plasma [11]): Active

IC50 (Ephrin type-A receptor 2): 13 µM
Structure (SMILES): CO/N=C1\CC[C@@]2(C)[C@H](CC[C@@H]3[C@@H]2CC[C@]2(C)[C@@H]([C@H](C)CCC(=O)N[C@H](CC(=O)O)Cc4c[nH]c5ccccc45)CC[C@@H]32)C1

IC50 (Ephrin type-A receptor 2): 28 µM
Structure (SMILES): C[C@H](CCC(=O)N[C@H](CC(=O)O)Cc1c[nH]c2ccccc12)[C@H]1CC[C@H]2[C@@H]3CC[C@@H]4CCCC[C@]4(C)[C@H]3CC[C@]12C

inhibition [2]: inactive
Structure (SMILES): COC(=O)CCNC(=O)CC[C@@H](C)[C@H]1CC[C@H]2[C@@H]3CC[C@@H]4C[C@H](O)CC[C@]4(C)[C@H]3CC[C@]12C

IC50 (Ephrin type-A receptor 2): 18 µM
Structure (SMILES): C[C@H](CCC(=O)N[C@H](CC(=O)O)Cc1ccccc1)[C@H]1CC[C@H]2[C@@H]3CC[C@@H]4C[C@H](O)CC[C@]4(C)[C@H]3CC[C@]12C

Structure (SMILES): C[C@H](CCC(=O)NCCS(=O)(=O)O)[C@H]1CC[C@H]2[C@@H]3CC[C@@H]4C[C@H](O)CC[C@]4(C)[C@H]3CC[C@]12C [TAUROLITHOCHOLIC ACID]
IC50 (Ephrin type-A receptor 2): 72 µM
